Laboratory results from ChEMBL document CHEMBL1687813 (Antimicrob Agents Chemother, 2010).
In brackets after ≈: the same amount, converted by molar mass. Activity calls are given as the source filed them. No cut-off for these calls is given here.

Legend:
[1] = target: T1, PYRAZINAMIDASE/NICOTINAMIDAS PNCA (PZase) (Mycobacterium tuberculosis) (UniProt Q50575); test: Activity of PncA in Mycobacterium tuberculosis H37Ra assessed as compound turnover per ml of microbial cells after 30 mins by […] analysis
T1 sequence (whole entry): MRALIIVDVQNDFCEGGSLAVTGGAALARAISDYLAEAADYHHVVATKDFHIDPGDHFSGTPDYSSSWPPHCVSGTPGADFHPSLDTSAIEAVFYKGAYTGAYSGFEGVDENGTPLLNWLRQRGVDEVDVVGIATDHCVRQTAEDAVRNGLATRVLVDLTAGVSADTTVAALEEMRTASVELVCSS
Summary of the method: (§1)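 Whole-cell colorimetric amidase assay: log-phase cells were pelleted and resuspended in sterile water with 0.05% tyloxapol. Substrate (PZA or 5-Cl PZA) was added to 2 mM at 37°C with shaking and sampled at intervals. Clarified aliquots received ferrous ammonium sulfate (20 mM final), stood 30 min at 4°C, were re-spun, and were read at OD468. Extinction coefficients were 0.68 (PA) and 0.47 (5-Cl PA) per mM. Activity is nmol/min per ml of cells (OD600).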

[2] = target: T2, Nicotinamidase/pyrazinamidase (Mycolicibacterium smegmatis) (UniProt Q9ZHK8); test: Activity of PzaA in Mycobacterium smegmatis mc2155 assessed as compound turnover per ml of microbial cells after 30 mins by […] analysis
T2 sequence (whole entry): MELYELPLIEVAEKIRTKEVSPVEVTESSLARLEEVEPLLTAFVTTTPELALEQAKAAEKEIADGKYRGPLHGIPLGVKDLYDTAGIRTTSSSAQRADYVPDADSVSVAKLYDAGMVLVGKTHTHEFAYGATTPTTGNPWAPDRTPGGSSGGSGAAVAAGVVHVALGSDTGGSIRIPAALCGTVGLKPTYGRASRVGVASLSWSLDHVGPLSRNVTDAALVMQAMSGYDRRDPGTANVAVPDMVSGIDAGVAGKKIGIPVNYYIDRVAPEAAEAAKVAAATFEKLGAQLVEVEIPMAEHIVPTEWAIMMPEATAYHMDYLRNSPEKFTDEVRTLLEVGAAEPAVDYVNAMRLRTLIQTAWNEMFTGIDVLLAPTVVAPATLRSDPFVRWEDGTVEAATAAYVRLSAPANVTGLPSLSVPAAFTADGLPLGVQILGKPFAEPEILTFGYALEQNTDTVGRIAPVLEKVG

[3] = target: T2, Nicotinamidase/pyrazinamidase (Mycolicibacterium smegmatis); test: Activity of PzaA in Mycobacterium smegmatis mc22612 assessed as compound turnover per ml of microbial cells after 30 mins by […] analysis
[4] = target: T2, Nicotinamidase/pyrazinamidase (Mycolicibacterium smegmatis); test: Activity of PzaA in Mycobacterium smegmatis mc27031 assessed as compound turnover per ml of microbial cells after 30 mins by […] analysis; summary of the method: as §1
[5] = target: T2, Nicotinamidase/pyrazinamidase (Mycolicibacterium smegmatis); test: Activity of PzaA in Mycobacterium smegmatis mc27032 assessed as compound turnover per ml of microbial cells after 30 mins by […] analysis; summary of the method: as §1
[6] = target: T2, Nicotinamidase/pyrazinamidase (Mycolicibacterium smegmatis); test: Activity of PzaA in Mycobacterium smegmatis mc27034 assessed as compound turnover per ml of microbial cells after 30 mins by […] analysis; summary of the method: as §1
[7] = target: T2, Nicotinamidase/pyrazinamidase (Mycolicibacterium smegmatis); test: Activity of PzaA in Mycobacterium smegmatis mc27035 assessed as compound turnover per ml of microbial cells after 30 mins by […] analysis; summary of the method: as §1
[8] = target: T2, Nicotinamidase/pyrazinamidase (Mycolicibacterium smegmatis); test: Activity of PzaA in Mycobacterium smegmatis mc27036 assessed as compound turnover per ml of microbial cells after 30 mins by […] analysis; summary of the method: as §1
[9] = target: T2, Nicotinamidase/pyrazinamidase (Mycolicibacterium smegmatis); test: Activity of PzaA in Mycobacterium smegmatis mc27037 assessed as compound turnover per ml of microbial cells after 30 mins by […] analysis; summary of the method: as §1
[10] = target: T2, Nicotinamidase/pyrazinamidase (Mycolicibacterium smegmatis); test: Activity of PzaA in Mycobacterium smegmatis mc27038 assessed as compound turnover per ml of microbial cells after 30 mins by […] analysis; summary of the method: as §1
[11] = system: Mycolicibacterium smegmatis; test: Antimicrobial activity against Mycobacterium smegmatis mc2155 after 48 hrs by broth microdilution method; format: functional; conditions: mc2155, 48 h
[12] = system: Mycolicibacterium smegmatis; test: Antimicrobial activity against 5-Cl PZA-resistant Mycobacterium smegmatis mc22612after 48 hrs by broth microdilution method; format: functional; conditions: mc22612, 48 h
[13] = system: Mycolicibacterium smegmatis; test: Antimicrobial activity against Mycobacterium smegmatis mc27031 harboring MSMEG_1088::magellan4 after 48 hrs by broth microdilution method; format: functional; conditions: mc27031, 48 h
Summary of the method: (§2)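 Broth MIC: exponentially growing cells were diluted to 10^6 CFU/ml in supplemented 7H9 across a range of PZA or 5-Cl PZA concentrations. Medium was adjusted to pH 5.2 where indicated. Cultures were incubated 2 days at 37°C. The MIC is the lowest concentration preventing visible growth. Plasmid-borne amidases were induced with 50 ng/ml anhydrotetracycline.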

[14] = system: Mycolicibacterium smegmatis; test: Antimicrobial activity against Mycobacterium smegmatis mc27032 harboring deltaMSMEG_1088 from Mycobacterium smegmatis mc2155 after 48 hrs by broth microdilution method; format: functional; conditions: mc27032, 48 h; summary of the method: as §2
[15] = system: Mycolicibacterium smegmatis; test: Antimicrobial activity against Mycobacterium smegmatis mc27034 harboring deltaMSMEG_1090 from Mycobacterium smegmatis mc27031 after 48 hrs by broth microdilution method; format: functional; conditions: mc27034, 48 h; summary of the method: as §2
[16] = system: Mycolicibacterium smegmatis; test: Antimicrobial activity against Mycobacterium smegmatis mc27035 harboring deltaMSMEG_1090 from Mycobacterium smegmatis mc2155 after 48 hrs by broth microdilution method; format: functional; conditions: mc27035, 48 h; summary of the method: as §2
[17] = system: Mycolicibacterium smegmatis; test: Antimicrobial activity against Mycobacterium smegmatis mc27036 harboring deltaMSMEG_1090 from Mycobacterium smegmatis mc22612 after 48 hrs by broth microdilution method; format: functional; conditions: mc27036, 48 h; summary of the method: as §2
[18] = system: Mycolicibacterium smegmatis; test: Antimicrobial activity against 5-Cl-PZA-resistant Mycobacterium smegmatis mc27037 after 48 hrs by broth microdilution method; format: functional; conditions: mc27037, 48 h; summary of the method: as §2
[19] = system: Mycolicibacterium smegmatis; test: Antimicrobial activity against Mycobacterium smegmatis mc27038 harboring attBL5::Ptc::pzaAMsmeg from Mycobacterium smegmatis mc2155 after 48 hrs by broth microdilution method; format: functional; conditions: mc27038, 48 h; summary of the method: as §2
[20] = system: Mycobacterium tuberculosis; test: Antimicrobial activity against Mycobacterium tuberculosis H37Ra after 11 days by broth microdilution method at pH 6; format: functional; conditions: 264 h
Summary of the method: (§3)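 Tubercle bacilli were diluted to 10^6 CFU/ml in supplemented 7H9 containing graded PZA or 5-Cl PZA, at pH 6.0 or neutral pH 6.8. Cultures were incubated 11 days at 37°C. The MIC is the lowest concentration blocking visible growth. Integrated amidase constructs were induced with 50 ng/ml anhydrotetracycline.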

[21] = system: Mycobacterium tuberculosis; test: Antimicrobial activity against Mycobacterium tuberculosis H37Ra after 11 days by broth microdilution method at pH 6.8; format: functional; conditions: 264 h; summary of the method: as §3
[22] = system: Mycolicibacterium smegmatis; test: Inhibition of Fatty acid synthase type 1 in Mycobacterium smegmatis mc27031 at 1500 ug/ml after 2 hrs by HPLC
[23] = system: Mycolicibacterium smegmatis; test: Inhibition of Fatty acid synthase type 1 in Mycobacterium smegmatis mc2155 at 250 ug/ml after 2 hrs by HPLC
[24] = system: Mycolicibacterium smegmatis; test: Inhibition of Fatty acid synthase type 1 in Mycobacterium smegmatis mc2155 at 2.5 mg/ml after 2 hrs by HPLC
Summary of the method: (§4)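 FAS I activity: mid-log cells (OD600 0.5) were resuspended to OD600 0.2 in 7H9 with 0.2% dextrose and 0.05% tyloxapol, pH 5.1, plus 2.5 mg/ml PZA, for 2 h at 37°C. They were pulsed with [1-14C]acetate (1 μCi/ml) for a further 2 h. Lipids were extracted, saponified, and derivatized to p-bromophenacyl esters. 14C-palmitate was quantified by reverse-phase HPLC.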

[25] = system: Mycolicibacterium smegmatis; test: Inhibition of Fatty acid synthase type 1 in Mycobacterium smegmatis mc27031 at 2.5 mg/ml after 2 hrs by HPLC; summary of the method: as §4

| SMILES | Activity [1] | Activity [2] | Activity [3] | Activity [4] | Activity [5] | Activity [6] | Activity [7] | Activity [8] | Activity [9] | Activity [10] | MIC [11] | MIC [12] | MIC [13] | MIC [14] | MIC [15] | MIC [16] | MIC [17] | MIC [18] | MIC [19] | MIC [20] | also measured |
| --- | --- | --- | --- | --- | --- | --- | --- | --- | --- | --- | --- | --- | --- | --- | --- | --- | --- | --- | --- | --- | --- |
| NC(=O)c1cnc(Cl)cn1 | 0.15 nmol/min | 0.85 nmol/min | 32 nmol/min | 100 nmol/min | 65 nmol/min | 1.2 nmol/min | 0.95 nmol/min | 1.2 nmol/min | 100 nmol/min | 34 nmol/min | 25 µg/mL (≈ 159 µM) | 125 µg/mL (≈ 793 µM) | 125 µg/mL (≈ 793 µM) | 125 µg/mL (≈ 793 µM) | 25 µg/mL (≈ 159 µM) | 25 µg/mL (≈ 159 µM) | 25 µg/mL (≈ 159 µM) | 125 µg/mL (≈ 793 µM) | 125 µg/mL (≈ 793 µM) | 25 µg/mL (≈ 159 µM) | MIC [21]: 200 µg/mL (≈ 1270 µM); Activity [22]: Active; Activity [23]: Active |
| NC(=O)c1cnccn1 [PYRAZINAMIDE] | 0.23 nmol/min | 0.85 nmol/min | 32 nmol/min | 100 nmol/min | 65 nmol/min | 1.2 nmol/min | 0.95 nmol/min | 1.2 nmol/min | 100 nmol/min | 34 nmol/min | > 4000 µg/mL | > 4000 µg/mL | 150 µg/mL (≈ 1220 µM) | 150 µg/mL (≈ 1220 µM) | > 4000 µg/mL | > 4000 µg/mL | > 4000 µg/mL | 150 µg/mL (≈ 1220 µM) | > 4000 µg/mL | > 1000 µg/mL | inhibition [24]: Active; MIC [21]: 62.5 µg/mL (≈ 508 µM); inhibition [25]: inactive |
